ABHD4 inh: ABHD4 (mouse) inhibition, primary FP screen. Q8VD66. purified mABHD4, FP-Rh probe fluorescence polarization. inhibition, % at 8.92 µM. 370,000 compounds, 0.54% hits;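 active means inhibition exceeding the mean over every tested compound plus 3 SD, cut at about 30% in these data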;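 further: 0% = plate median of compound wells and 100% = S159A mutant with DMSO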
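Assay system: wild-type mouse ABHD4 protein; compound: single nominal dose of 8.92 µM, 0.89% DMSO final; schedule: 45 min + 60 min at 25 °C; measured by: FP readout, ex 525 nm / em 598 nm; evaluation: % inhibition of FP-Rh probe binding versus controls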
SIAE primary: human SIAE inhibition, primary screen; inhibition, % at 9.66 µM; AID 1053197; Q9HAT2; 370,000 compounds, 0.69% hits; SIAE FP-Rh probe binding, fluorescence polarization;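 active means inhibition above a cutoff: mean of compounds within the control limits plus 3 SD of those, cut at about 17% in these data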;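 further: 0% = plate median of compound wells and 100% = probe without SIAE protein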
HTRA1 inh: blocks human HTRA1 serine peptidase; Q92743; recombinant HTRA1, FP-rhodamine activity-based probe, fluorescence polarization; inhibition, % at 5.96 µM; 340,000 compounds, 0.5% hits; in the data active means inhibition above about 36%;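 further: 0% = enzyme with DMSO and 100% = wells lacking enzyme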
pPAFAH inh: pPAFAH (human) enzyme inhibition; inhibition, % at 3.39 µM; AID 463082; Q13093; 330,000 compounds, 1.5% hits; recombinant pPAFAH, FP-rhodamine probe fluorescence polarization;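 active means inhibition above the mean inhibition across the screen plus 3 SD, cut at about 25% in these data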;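 further: inhibitors block binding of the rhodamine activity-based probe so polarization drops; 0% = enzyme with DMSO and 100% = wells lacking pPAFAH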
Target sequence (Q13093 whole entry, looked up): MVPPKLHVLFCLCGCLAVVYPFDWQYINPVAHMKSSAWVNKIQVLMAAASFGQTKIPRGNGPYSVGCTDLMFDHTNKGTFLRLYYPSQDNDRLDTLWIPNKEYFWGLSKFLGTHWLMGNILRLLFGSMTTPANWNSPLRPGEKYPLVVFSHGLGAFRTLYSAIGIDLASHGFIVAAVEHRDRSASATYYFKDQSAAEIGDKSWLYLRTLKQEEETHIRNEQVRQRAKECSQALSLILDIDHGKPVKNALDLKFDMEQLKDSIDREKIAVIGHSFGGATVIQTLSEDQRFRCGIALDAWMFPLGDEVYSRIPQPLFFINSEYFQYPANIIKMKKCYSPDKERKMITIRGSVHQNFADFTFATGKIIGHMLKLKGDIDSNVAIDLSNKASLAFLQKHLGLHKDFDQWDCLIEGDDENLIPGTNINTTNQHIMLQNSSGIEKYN
TCR CD3 inh: inhibitors of human TCR-CD3 interaction | TAMRA-labeled TCR probe fluorescence, biochemical | inhibition, % at 9.4 µM | 360,000 compounds, 0.37% hits; in the data active means inhibition above about 19%;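 further: recombinant mutant TCR 2C K166C tagged with TAMRA read by polarization; 0% = receptor in buffer alone and 100% = receptor with positive control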
HTRA1 inh conf: HTRA1 (human) inhibition, confirmation; inhibition, % at 5.96 µM; recombinant HTRA1, FP-rhodamine activity-based probe, fluorescence polarization; AID 540248; 1,600 compounds, 66% hits; shares compounds with HTRA1 inh;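 active means mean inhibition over three repeats above a set limit taken from the earlier primary screen, cut at about 37% in these data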;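 further: 0% = HTRA1 with DMSO and 100% = wells lacking HTRA1; inhibitors block probe binding so polarization drops and inhibition rises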
* = called active by the depositor; . = not tested or not shown. Compounds with a hit are over-represented: about 2.3% of the library has one in this group of screens.

SMILES	ABHD4 inh	SIAE primary	HTRA1 inh	pPAFAH inh	TCR CD3 inh	HTRA1 inh conf
COc1ccc(/C=N/NC(=O)c2ccc(F)cc2)cc1CN1CCc2cc(OC)c(OC)cc2C1C (stereo not drawn)	-1.9	-2.4	-13.6	4.2	8.0	.
CCOC(=O)[C@]12CCCC=C1N(CCC1=CCCCC1)C(=O)[C@H](CC(=O)N1CCN(C(=O)C3CC3)CC1)C2	6.0	0.7	.	.	-3.0	.
CCN1CCc2c(sc(NC(=O)c3ccc(S(=O)(=O)N4CCOCC4)cc3)c2C(=O)OC)C1	-3.5	3.1	38.0*	-0.1	-6.8	28.3
NC(=S)NN=Cc1c[nH]c2nccnc12	-0.4	5.7	4.5	.	-1.1	.
Cc1ccc2c(c1)c(=O)c1c3n2CCN(C(=O)CCl)C3CC1 (stereo not drawn)	21.5	6.0	48.4*	14.8	2.1	19.4
COc1ccc2c(c1)N=CN1CCc3c([nH]c4ccccc34)C3=NCC[C@@]321	-2.0	-0.7	.	.	.	.
COc1ccc(NS(=O)(=O)c2ccc(NC(=S)NC(=O)C(C)C)cc2)cc1	-30.6	-11.9	-37.9	16.6	-1.1	.
CCCCCCCCN1C(=O)[C@H](CC(=O)NCc2ccccc2)C[C@@]2(C(=O)OC)CCCCC=C12	-6.9	-3.7	.	.	4.8	.
O=c1cc2oc3cc(O)c(O)cc3c(-c3ccccc3O)c-2cc1O	.	.	59.9*	.	.	127.2*
CCCCCc1ccc(NC(=O)OCCN2C(=O)CCC23CCC(c2ccccc2)CC3)cc1 (stereo not drawn)	-3.6	-0.1	.	.	.	.
COc1cc(CNc2ccc(N3CCCC3)cc2)cc(Cl)c1OC	22.5	12.1	40.5*	28.2*	2.9	28.1
COc1ccc(OC)c(CN2C(=O)CCC2(C)c2nnnn2-c2c(C)cccc2C)c1 (stereo not drawn)	11.6	-6.9	.	.	-4.7	.
CCc1cccc(CC)c1NC(=S)NCCc1ccc(O)c(O)c1	11.5	4.1	67.1*	1.6	-3.5	77.5*
CC(C)[C@H](NC(=O)c1cccc(S(=O)(=O)N2CCOCC2)c1)C(=O)OCC(=O)Nc1cccc(Br)c1	-14.6	-15.3	36.9*	.	1.4	37.1*
FC(F)(F)c1cnc(NNC(=S)Nc2ccccc2Cl)c(Cl)c1	17.4	6.6	42.6*	12.9	-3.2	33.0
COc1ccc(C(C)c2cc3c(cc2OCC(=O)O)OCO3)cc1 (stereo not drawn)	6.8	2.5	.	.	5.2	.
Cn1[nH]cc(C=NC(N)=O)c1=O	6.9	3.4	46.8*	.	-1.6	1.2
O=c1c(O)c(-c2ccc(O)c(O)c2)oc2cc(O)ccc12	27.1	0.1	39.2*	.	18.4	35.2
O=S(=O)(c1ccc2ccccc2c1)N1CCOCC1	-2.4	2.8	0.9	1.6	7.5	.
COc1cc(/C=N/n2c(-c3ccc4c(c3)NC(=O)CO4)csc2=Nc2cccc(C)c2)ccc1O	21.0	41.0*	43.7*	33.5*	-6.5	81.6*
O=C(Nc1nnc(-c2ccco2)s1)C1CCCCC1	5.6	-1.6	-0.3	3.0	3.5	.
Cc1cc(Br)c2nc(-c3ccccc3)c(Cc3cccc(Cl)c3)n2c1	-12.9	-8.3	.	.	-0.6	.
Cc1nn(-c2ccccc2)c2c1C(c1ccc(O)c(O)c1)N1C(=N2)C(Nc2ccccc2)=Nc2ccccc21 (stereo not drawn)	4.0	8.9	50.5*	4.2	0.5	53.2*
O=C(CSc1nnc(-c2ccncc2)n1-c1ccccc1)Nc1ccc2c(c1)OCCO2	-4.5	0.3	.	.	.	.
COC(=O)[C@]12C[C@H](CC(=O)N3CCCC3)C(=O)N(Cc3ccc(Cl)cc3Cl)C1=C[C@H](C1CCCC1)O[C@@H]2C	4.6	4.8	.	.	.	.
CCc1ccc2c(c1)C1(NN=C(c3ccc(C)cc3)S1)C(=O)N2 (stereo not drawn)	-0.8	2.5	36.5*	2.4	3.2	52.8*
CN(C)c1ccc(-c2cc(O)c3ncccc3c2)cc1	7.7	14.4	23.6	11.6	4.9	.
Clc1ccc2c(N/N=C/c3cccnc3)ccnc2c1	6.8	-5.6	-18.3	3.1	0.5	.
CN(C)CCCNC(=O)c1ccc(-c2cc(O)c3ncccc3c2)cc1	10.6	0.5	69.1*	0.3	-9.4	85.5*

Compound activity from PubChem BioAssay.
